High-throughput results deposited in PubChem by Broad Institute.
CDK5 inh = CDK5/p35 (human) kinase inhibition; hit rate 0.01% among 330,000; AID 488839; Recombinant CDK5/p35, ADP-Glo luminescence, 60 min; inhibition, % at 10 µM;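 active means highest replicate inhibition of at least 50% and at least 75% of replicates reaching 50%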;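 further: plate controls were DMSO neutral control for no effect and GW8510 at 10 µM for full effect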
DYRK1A inh = blocks rat Dyrk1A kinase activity. ADP-Glo luminescence, NFATc1 peptide. inhibition, % at 12.5 µM. Q63470. hit rate 0.43% among 310,000;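 further: plate controls were vehicle with enzyme for no effect and no enzyme for full effect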
SR-BI DiI inh = inhibitors of mouse SR-BI mediated HDL lipid uptake; Q61009; ldlA[mSR-BI] CHO cells, DiI-HDL uptake fluorescence, 3 h; inhibition, % at 12.5 µM; hit rate 0.96% among 320,000;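 active means mean replicate inhibition of at least 70% and a set share of replicates each scoring 70 or more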;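 further: 0% = median of neutral control wells and 100% = median of positive control wells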
NSD2 inh = NSD2 (human) methyltransferase inhibition | O96028 | NSD2 peptide methylation, AlphaScreen, 120 min | inhibition, % at 12.5 µM | hit rate 0.54% among 310,000 | AID 743445
dFosB activator = enhances mouse delta FosB homodimer DNA binding. purified delta FosB, TAMRA-CDK5 oligo fluorescence polarization; percent of positive-control signal above neutral wells. activation, % at 25 µM. hit rate 0.99% among 340,000. AID 493131;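 active means mean activation above about 17%, with every replicate also reaching it, limit read from the data, passing the limit was not always enough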
Target sequence (P13346 whole entry, looked up): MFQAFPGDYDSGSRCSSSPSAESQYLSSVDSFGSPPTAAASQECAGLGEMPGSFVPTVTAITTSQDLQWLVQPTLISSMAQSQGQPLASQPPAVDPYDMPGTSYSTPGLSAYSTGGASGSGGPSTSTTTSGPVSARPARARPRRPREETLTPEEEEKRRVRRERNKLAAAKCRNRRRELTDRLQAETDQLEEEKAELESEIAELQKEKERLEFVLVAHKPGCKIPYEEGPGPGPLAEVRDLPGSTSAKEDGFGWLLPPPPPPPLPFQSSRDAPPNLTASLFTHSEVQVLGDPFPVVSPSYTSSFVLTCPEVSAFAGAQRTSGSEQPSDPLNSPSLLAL
SR-BI uptake up = activators of SR-BI mediated HDL lipid uptake | CHO ldlA[mSR-BI] cells, DiI-HDL uptake fluorescence, 3 h; 100 = double the neutral-control signal | activation, % at 12.5 µM | hit rate 0.096% among 320,000 | AID 504775;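 active means mean replicate activation of at least 60% and every replicate at or above 60%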;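 further: 0% = median plate neutral-control signal and 100% = twice that signal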
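System: LDL receptor-deficient CHO ldlA cells overexpressing murine SR-BI | Timing: 3 h uptake period with compound, 37 °C | Medium: HEPES-buffered (25 mM, pH 7.4) F12 plus 0.5% BSA | Dosing: Single-point compound dose | Signal: Bottom-read fluorescence, 550/595 nm | Read-out: Retained DiI signal reflecting DiI-HDL uptake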
An asterisk follows results filed as active; ? = inconclusive; . = no result given. Hits are enriched below; roughly 2.5% of the tested compounds scored in any of these assays. Unless noted, no stated cut-off is given here; in the data, active means inhibition above about 50%; inactive means the rest.

SMILES	CDK5 inh	DYRK1A inh	SR-BI DiI inh	NSD2 inh	dFosB activator	SR-BI uptake up
O=C(COC(=O)c1cc([N+](=O)[O-])ccc1N1CCOCC1)Nc1ncc(Cl)cc1Cl	0	1	86*	5	-7	.
Cc1ccc(OCC(=O)N2CCN(c3nnc(-c4ccc(C)cc4)c4ccccc34)CC2)cc1	0	4	78*	5	-8	-78
CC(C)(C)c1ccc(-c2nnc(SCC(=O)Nc3ccccc3-c3ccccc3)n2Cc2ccco2)cc1	.	.	.	-1	.	.
CC1CCN(C(=O)COC(=O)c2cc([N+](=O)[O-])ccc2N2CCOCC2)CC1	1	-2	8	1	10	-8
O=C(N/N=C/c1ccc(OC(=O)c2cccc(Br)c2)cc1)c1cccnc1	-2	1	.	0	27*	.
O=C(Cn1c(=O)n(-c2ccccc2)c(=O)c2sccc21)NCc1ccccc1	0	-2	.	0	-3	.
CCN1CCc2c(sc(NC(=O)c3ccc(S(=O)(=O)N(CC)c4ccccc4)cc3)c2C(N)=O)C1	2	7	4	7	41*	-4
COC(=O)c1c(-c2ccc(N(C)C)cc2)sc2ccc(OC)cc12	-3	-8	79*	.	-2	-79
Cc1ccn(S(=O)(=O)c2ccc(N3CCCC3=O)cc2)n1	1	-7	-6	-2	-5	6
CC(C)C(=O)Nc1ccc(NC(=S)NC(=O)c2ccccc2F)cc1	4	0	38	-5	1	-38
COCC(=O)Nc1nc2n(n1)C(c1ccc(Cl)cc1)CC(c1ccc(OC)cc1)N2 (centres undefined)	0	6	74*	0	-16	-74
c1ccc2c(c1)OCCOCCOc1ccccc1OCCOCCO2	1	1	-3	-4	0	3
O=c1[nH]c(C2CCN(S(=O)(=O)c3ccc4c(c3)OCCO4)CC2)nc2c1nnn2Cc1ccc(F)cc1	-1	-1	-94	-4	5	94*
N/C(=N\OC(=O)COc1ccc(Br)cc1Cl)c1cccnc1	0	-3	-6	.	20*	6
COc1cccc(CN2C(=O)[C@@H]3Cc4c([nH]c5ccccc45)C(C)(C)N3C2=O)c1	1	.	69	.	-1	-69
COc1cc(C(=O)Nc2ccc3c(c2)OCO3)ccc1OCc1c(C)noc1C	0	8	63	0	-3	-63
CCc1ccc(-c2nc(SCC(=O)c3c(N)n(C4CC4)c(=O)[nH]c3=O)n[nH]2)cc1	0	.	-15	1	42*	15
COc1ccc(C(=O)CSC2=C(C#N)C3(CCCCC3)C(C#N)=C(N)N2)cc1	0	6	72*	1	-1	-72
COc1cc2cc(C)c(SCC(=O)N3c4ccccc4Sc4ccccc43)nc2cc1OC	.	.	.	-1	.	.
O=C(c1ccccc1)N(C(=O)c1ccccc1)N1CCCC1	-1	-2	7	-1	-2	-7
COc1cccc(/C=N/NC(=O)c2c(C)nc3ccc(Cl)cn23)c1O	-1	0	120*	-3	-1	-121
COc1ccc(C(CNC(=O)c2ccc(S(=O)(=O)Nc3cccc(C)c3C)cc2)N2CCOCC2)cc1 (centres undefined)	0	-1	6	-1	-12	-6
O=C(Nc1ccccc1)Nc1nc(-c2ccccc2)cs1	1	9	-216	1	-3	?
CCc1nnc(NC(=O)c2ccc(OCc3c(C)noc3C)c(OC)c2)s1	3	-5	84*	-5	-15	-84
CC12CCC(/C(=C/NNc3ccc([N+](=O)[O-])cc3[N+](=O)[O-])C1=O)C2(C)C (centres undefined)	.	.	.	9	.	.
SMILES	CDK5 inh	DYRK1A inh	SR-BI DiI inh	NSD2 inh	dFosB activator	SR-BI uptake up
CC(=O)c1cccc(Nc2nc(-c3sc(C)nc3C)cs2)c1	-1	5	71*	4	-13	-71
Cc1ccsc1/C=N/NC(=O)c1ccc(-n2cccc2)cc1	1	1	77*	.	3	-77
COc1ccc(/C=N\NC(=O)c2cc(O)c(O)c(O)c2)cc1COc1ccc(C(=O)OCC(C)C)cc1	3	-2	79*	9	-2	-79
COc1ccc(-c2nn(-c3ccccc3)cc2/C=N/NC(=O)c2ccc(Br)o2)cc1	2	3	82*	-2	-1	-82
O=C(Cn1cnc2sc(-c3ccccc3)cc2c1=O)NCc1ccco1	-3	13	-30	1	-4	30
Fc1ccc(/C=C\c2nccc3c2[nH]c2ccccc23)cc1	0	.	63	-6	.	-63
Cc1nc2ccccn2c1CN(C)C(=O)C1CCC(=O)N(Cc2cccc(F)c2)C1 (centres undefined)	-1	5	-16	3	-2	16
COc1ccc(-c2[nH]c(-c3cc(OC)c4c(c3)OCO4)nc2-c2ccccc2)cc1	0	-4	88*	7	-11	-88
O=C(CSc1nc(-c2ccc(Cl)cc2)cs1)Nc1cccc([N+](=O)[O-])c1	0	2	-5	-2	-14	5
Cc1occc1C(=O)N/N=C/c1c(O)ccc2ccccc12	-1	2	114*	-1	-4	-114
COc1ccc(C)cc1Nc1n[n+](-c2ccccc2)c(-c2cc([N+](=O)[O-])cc(OC)c2O)s1	-1	1	95*	.	-5	-95
O=C(/C=C1\NC2(CCCC2)Cc2ccccc21)C(=O)N/N=C/c1ccccc1O	-9	9	114*	43	1	-114
CCN(c1ccccc1)S(=O)(=O)c1cccc(C(=O)N(C)CCOc2ccccc2)c1	-2	-2	-10	1	-10	10
CCOC(=O)CS(=O)(=O)c1nc(-c2ccccc2)cc(C(F)(F)F)n1	2	12	98*	-1	-5	-98
C=CCN(c1ccccc1OC)S(=O)(=O)c1ccc(Cl)c(C(=O)Nc2ccc(N3CCOCC3)cc2)c1	-2	0	96*	-1	-5	-96
Cc1ccc(Nc2c([N+](=O)[O-])cc(C(=O)N3CC(=O)Nc4ccccc43)cc2[N+](=O)[O-])c(C)c1	2	4	75*	12	1	-75
Cn1cc(C(=O)c2ccc(Cl)cc2Cl)cc1C(=O)N/N=C(\N)COc1ccc(Cl)cc1Cl	2	-3	83*	.	7	-83
O=C(CCSc1nc(-c2ccc3c(c2)OCO3)cc(C(F)(F)F)n1)NCc1ccco1	0	-2	82*	.	-6	-83
C=CCNCc1ccc(C(=O)NCCCCCCC)cc1[N+](=O)[O-]	-1	-2	46	.	0	-46
O=C(Nc1ccccc1C(=O)N/N=C/c1ccccc1)c1ccco1	-1	2	.	-4	88*	.
CC(=O)Nc1ccc(CNc2nc3cc(-c4ccccc4C)sc3c(=O)n2C)cc1	.	.	.	11	.	.
